ChEMBL document CHEMBL3992510, “Urea Derivatives of 2-Aryl-benzothiazol-5-amines: A New Class of Potential Drugs for Human African Trypanosomiasis” (J Med Chem, 2017)
pEC50: −log10 of the molar value. Active and inactive are the calls of the source. No cut-off for these calls is given here.

Assays:
[1] = Cmax in mouse brain at 50 mg/kg, po administered as single dose via gavage by liquid chromatography/tandem mass spectrometric analysis; type: ADME, organism-based; design: dose 50 mg/kg, route oral
Outline: (§1)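 Time course after a single 50 mg/kg oral dose in 5% DMSO/7% Tween 80/3% EtOH in 0.9% saline. Mice are sacrificed in groups of three at 1, 4, 8 and 24 h. Plasma is separated by centrifugation and brain homogenized in acetonitrile, both measured by LC-MS/MS. Brain values are corrected for 3% v/w blood. Lower limit of quantitation 0.010 μM. Values are means ± SEM.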

[2] = test system: Trypanosoma brucei brucei; assay: Anti-parasitic activity against Trypanosoma brucei brucei TREU667 infected in mouse assessed as reduction in parasitemia at 50 mg/kg, bid administered via oral gavage on day 21 to 30 post infection measured on day 180 by microscopic method; type: functional, organism-based
Outline: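 Groups of five mice are infected on day 0 with 1 × 10^4 parasites to give a chronic infection. From day 21, mice receive 50 mg/kg orally b.i.d. for 10 days (20 doses) in 200 μL of 60% Phosal 53 MCT/30% PEG400/10% EtOH; a vehicle-only group runs alongside. Tail blood slides are examined microscopically until 180 days postinfection. Three mice are sampled before dose 15 and at 1 and 6 h after.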

[3] = Cytotoxicity against human CRL8155 cells assessed as growth inhibition after 48 hrs by Alamar blue assay; type: cell-based; conditions: Homo sapiens, CRL8155, 48 h
Outline: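 CRL-8155 lymphoblasts or HepG2 hepatocellular carcinoma cells are exposed 48 h to serial compound dilutions in quadruplicate. Growth is read with Alamar Blue, and 50% and 90% inhibitory concentrations come from nonlinear regression. Quinacrine is the control.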

[4] = AUC (0 to infinity) in mouse plasma at 50 mg/kg, po administered as single dose via gavage by liquid chromatography/tandem mass spectrometric analysis; type: ADME, organism-based; design: dose 50 mg/kg, time infinity, route oral; outline: as §1
[5] = AUC (0 to infinity) in mouse brain at 50 mg/kg, po administered as single dose via gavage by liquid chromatography/tandem mass spectrometric analysis; type: ADME, organism-based; design: dose 50 mg/kg, time infinity, route oral; outline: as §1
[6] = Drug level in Swiss-Webster mouse plasma infected with Trypanosoma brucei brucei TREU667 at 50 mg/kg, po bid administered via gavage for 10 days starting from 21 days post infection measured at 1 hr post last dose; type: ADME, organism-based
[7] = Drug level in mouse brain at 50 mg/kg, po administered as single dose via gavage measured at 1 hr post dose by liquid chromatography/tandem mass spectrometric analysis; type: ADME, organism-based; conditions: read-out: Drug uptake
Outline: (§2)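 Single 50 mg/kg oral dose in DMSO (5%), Tween 80 (7%), EtOH (3%) in 0.9% saline; groups of three mice killed at 1, 4, 8 and 24 h. Plasma separated by brief centrifugation; brain homogenised in acetonitrile; both assayed by LC-MS/MS, brain values corrected for 3% v/w blood content. Mean ± SEM of 3 mice; plasma LLQ 0.010 μM.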

[8] = Drug level in mouse brain at 5 mg/kg, ip administered as single dose measured at 1 hr post dose by liquid chromatography/tandem mass spectrometric analysis; type: ADME, organism-based; conditions: read-out: Drug uptake
Outline: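 Single ip dose of 5 mg/kg in 5% DMSO/7% Tween 80/3% EtOH in 0.9% saline, three mice per compound (six for one compound). At 1 h, plasma is separated by centrifugation and brain homogenized in acetonitrile. Both are quantified by LC-MS/MS, with brain corrected for 3% v/w blood. Brain/plasma ratio is reported as mean ± SEM.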

[9] = Drug level in mouse plasma at 50 mg/kg, po administered as single dose via gavage measured at 8 hrs post dose by liquid chromatography/tandem mass spectrometric analysis; type: ADME, organism-based; outline: as §2
[10] = Stability in human liver microsomes assessed as compound remaining at 1.5 uM in presence of NADPH measured after 60 mins by liquid chromatography/tandem mass spectrometric analysis; type: ADME, microsome; conditions: read-out: Stability
Outline: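 Pooled liver microsomes (0.5 mg/mL) are preincubated 5 min at 37 °C in 0.16 M KH2PO4 with 1 mM NADPH, then test compound is added at 1.5 μM. Aliquots are quenched with 4 volumes of acetonitrile at 0, 5, 10, 15, 30 and 60 min and analyzed by LC-MS/MS. Percent remaining at 5 or 60 min is given when t1/2 is outside the 5–60 min range. Controls: testosterone, dextromethorphan.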

[11] = Drug level in mouse plasma at 50 mg/kg, po administered as single dose via gavage measured at 1 hr post dose by liquid chromatography/tandem mass spectrometric analysis; type: ADME, organism-based; outline: as §2
[12] = Drug level in mouse plasma at 50 mg/kg, po administered as single dose via gavage measured at 4 hrs post dose by liquid chromatography/tandem mass spectrometric analysis; type: ADME, organism-based; outline: as §2

Which Cmax [1] does the source give for `O=C(Nc1ccc2sc(-c3ccc(F)c(F)c3)nc2c1)N1CC[C@H](F)C1` here?
The Cmax was 54.8 µM.

What about the Activity [2] of the same molecule?
The Activity was “Active”.

What about the pEC50 [3] of the same molecule?
Its pEC50 is < 4.30.

What about the AUC(0-inf) [4] of the same molecule?
The AUC(0-inf) was 180 µM·h.

What about the AUC(0-inf) [5] of the same molecule?
Its AUC(0-inf) is 719 µM·h.

And the concentration at 1 h [6]?
The concentration at 1 h was 23.1 µM.

And the concentration at 1 h [7]?
The concentration at 1 h was 38.2 µM.

And the concentration at 1 h [8]?
Its concentration at 1 h is 9.07 µM.

What about the concentration at 8 h [9] of the same molecule?
Its concentration at 8 h is 8.97 µM.

And the remaining at 1 h, 1.5 µM [10]?
The remaining at 1 h, 1.5 µM was 53%.

What about the concentration at 1 h [11] of the same molecule?
The concentration at 1 h was 27.1 µM.

And the concentration at 4 h [12]?
The concentration at 4 h was 10.2 µM.
